Measurements as given in ChEMBL document CHEMBL1926594, “Molecular modeling studies, synthesis, configurational stability and biological activity of 8-chloro-2,3,5,6-tetrahydro-3,6-dimethyl-pyrrolo[1,2,3-de]-1,2,4-benzothiadiazine 1,1-dioxide” (Bioorg Med Chem, 2011).
One block for each compound: values may come before it.

Legend:
[1] = Configurational stability of compound in water-acetonitrile assessed as backward rate equilibrium epimerization at pH 7 using IAM column by stopped flow bidimensional recycling HPLC; format: physicochemical; conditions: artificial membrane
In short: (§1)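 sf-BD-rHPLC with an IAM-based reactor column. (3*,6R) epimers separated on Chiralcel OD-R at 0 °C using water/acetonitrile 50:50 (v/v). Trapped epimer interconverts at 37.5 °C in chloroacetate buffer pH 2.20 or phosphate buffer pH 7.00 (ionic strength 0.01), then is re-separated at 0 °C, n = 4. Forward, backward and equilibrium rate constants derived from peak areas.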

[2] = Configurational stability of compound in water-acetonitrile assessed as forward rate epimerization at pH 7 using C-8 column by stopped flow bidimensional recycling HPLC; format: physicochemical; conditions: buffer
In short: (§2)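 Stopped-flow bidimensional recycling HPLC on the (3*,6R) epimeric mixture. Epimers separated on Chiralcel OD-R at 0 °C with water/acetonitrile 50:50 (v/v). One epimer is trapped on a Supelcosil LC-8 (C8) reactor column and epimerizes at 37.5 °C in chloroacetate buffer pH 2.20 or phosphate buffer pH 7.00 (ionic strength 0.01). Column recooled to 0 °C, epimers re-separated, n = 4. Rate constants from first-order reversible kinetics.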

[3] = tested on: DIV7-10; assay: Positive allosteric modulation activity at AMPA receptor in Sprague-Dawley rat cortical neuronal DIV7-10 cells assessed as increase in kainate induced currents at 100 uM by patch clamp electrophysiological method; format: cell-based
In short: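 Cortical neurons from newborn Sprague–Dawley rats: trypsin-dispersed, plated on poly-L-lysine and switched to BME/Neurobasal with B27 after 24 h, with 1 µM Ara-C added at DIV5. Whole-cell voltage-clamp at room temperature on DIV7-10 cells. Kainate-evoked currents recorded with co-application of epimeric mixture at 100 µM. Potentiation given as mean ± SE, n = 4.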

[4] = Configurational stability of compound assessed as half life using IAM column by stopped flow bidimensional recycling HPLC; format: physicochemical; conditions: IAM column (stationary phase); in short: as §1
[5] = Configurational stability of compound in water-acetonitrile assessed as forward rate equilibrium epimerization at pH 7 using IAM column by stopped flow bidimensional recycling HPLC; format: physicochemical; conditions: artificial membrane; in short: as §1
[6] = Configurational stability of compound in water-acetonitrile assessed as backward rate epimerization at pH 2.2 using C-8 column by stopped flow bidimensional recycling HPLC; format: physicochemical; conditions: buffer; in short: as §2
[7] = Configurational stability of compound in water-acetonitrile assessed as forward rate epimerization at pH 2.2 using C-8 column by stopped flow bidimensional recycling HPLC; format: physicochemical; conditions: buffer; in short: as §2
[8] = Configurational stability of compound assessed as half life using C-8 column by stopped flow bidimensional recycling HPLC; format: physicochemical; conditions: C-8 column (stationary phase); in short: as §2
[9] = Configurational stability of compound in water-acetonitrile assessed as backward rate epimerization at 25 degC by dynamic HPLC analysis; format: physicochemical; conditions: buffer
In short: (§3)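 Dynamic HPLC on the (3*,6R) epimeric mixture: isocratic Chiralcel OD-R column, water/acetonitrile 50:50 (v/v), run at temperatures of 5-37 °C. Sample at 100 μg/mL final, 20 μL injected, UV detection at 254 nm. Interconversion rate constants obtained from elution profiles by integration of the interconverting peak areas.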

[10] = Configurational stability of compound in water-acetonitrile assessed as forward rate epimerization at 5 degC by dynamic HPLC analysis; format: physicochemical; conditions: buffer; in short: as §3
[11] = Configurational stability of compound in water-acetonitrile assessed as backward rate equilibrium epimerization at pH 7 using C-8 column by stopped flow bidimensional recycling HPLC; format: physicochemical; conditions: buffer; in short: as §2
[12] = Configurational stability of compound in water-acetonitrile assessed as forward rate equilibrium epimerization at pH 2.2 using C-8 column by stopped flow bidimensional recycling HPLC; format: physicochemical; conditions: buffer; in short: as §2
[13] = Configurational stability of compound in water-acetonitrile assessed as forward equilibrium rate epimerization at 5 degC by dynamic HPLC analysis; format: physicochemical; conditions: buffer; in short: as §3
[14] = Configurational stability of compound in water-acetonitrile assessed as forward equilibrium rate epimerization at 37 degC by dynamic HPLC analysis; format: physicochemical; conditions: buffer; in short: as §3
[15] = Configurational stability of compound in water-acetonitrile assessed as forward rate epimerization at 25 degC by dynamic HPLC analysis; format: physicochemical; conditions: buffer; in short: as §3
[16] = Configurational stability of compound in water-acetonitrile assessed as backward rate equilibrium epimerization at pH 2.2 using IAM column by stopped flow bidimensional recycling HPLC; format: physicochemical; conditions: artificial membrane; in short: as §1
[17] = Configurational stability of compound in water-acetonitrile assessed as backward rate epimerization at pH 7 using C-8 column by stopped flow bidimensional recycling HPLC; format: physicochemical; conditions: buffer; in short: as §2
[18] = Configurational stability of compound in water-acetonitrile assessed as forward rate epimerization at 37 degC by dynamic HPLC analysis; format: physicochemical; conditions: buffer; in short: as §3
[19] = Configurational stability of compound in water-acetonitrile assessed as backward rate epimerization at pH 2.2 using IAM column by stopped flow bidimensional recycling HPLC; format: physicochemical; conditions: artificial membrane; in short: as §1
[20] = Configurational stability of compound in water-acetonitrile assessed as backward rate epimerization at 37 degC by dynamic HPLC analysis; format: physicochemical; conditions: buffer; in short: as §3
[21] = Configurational stability of compound in water-acetonitrile assessed as forward rate epimerization at pH 7 using IAM column by stopped flow bidimensional recycling HPLC; format: physicochemical; conditions: artificial membrane; in short: as §1
[22] = Configurational stability of compound in water-acetonitrile assessed as forward equilibrium rate epimerization at 25 degC by dynamic HPLC analysis; format: physicochemical; conditions: buffer; in short: as §3
[23] = Configurational stability of compound in water-acetonitrile assessed as backward rate equilibrium epimerization at pH 2.2 using C-8 column by stopped flow bidimensional recycling HPLC; format: physicochemical; conditions: buffer; in short: as §2
[24] = Configurational stability of compound in water-acetonitrile assessed as forward rate equilibrium epimerization at pH 7 using C-8 column by stopped flow bidimensional recycling HPLC; format: physicochemical; conditions: buffer; in short: as §2
[25] = Configurational stability of compound in water-acetonitrile assessed as backward rate epimerization at 5 degC by dynamic HPLC analysis; format: physicochemical; conditions: buffer; in short: as §3
[26] = Configurational stability of compound in water-acetonitrile assessed as forward rate equilibrium epimerization at pH 2.2 using IAM column by stopped flow bidimensional recycling HPLC; format: physicochemical; conditions: artificial membrane; in short: as §1
[27] = Configurational stability of compound in water-acetonitrile assessed as forward rate epimerization at pH 2.2 using IAM column by stopped flow bidimensional recycling HPLC; format: physicochemical; conditions: artificial membrane; in short: as §1
[28] = Configurational stability of compound in water-acetonitrile assessed as backward rate epimerization at pH 7 using IAM column by stopped flow bidimensional recycling HPLC; format: physicochemical; conditions: artificial membrane; in short: as §1
[29] = Chemical stability of compound assessed as compound hydrolysis at pH 2.2 at 37.5 degC after 90 mins; format: physicochemical; conditions: buffer, pH 2.2, 1.5 h
In short: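 (3*,6R) epimeric mixture held on reactor column in chloroacetate buffer (ionic strength 0.01, pH 2.20) at 37.5 °C for up to 90 min. Hydrolysis checked by the sf-BD-rHPLC method: Chiralcel OD-R separative column at 0 °C, water/acetonitrile 50:50 (v/v) eluent.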

- K [1]: 8.93 ×10⁻⁴ /s
- K [2]: 4.49 ×10⁻⁴ /s
- half-life [4]: 10 min
- K [5]: 7.2 ×10⁻⁴ /s
- K [6]: 2.26 ×10⁻⁴ /s
- K [7]: 4.61 ×10⁻⁴ /s
- half-life [8]: 10 min
- K [9]: 0.76 ×10⁻⁴ /s
- K [10]: 0.17 ×10⁻⁴ /s
- K [11]: 7.77 ×10⁻⁴ /s
- K [12]: 6.68 ×10⁻⁴ /s
- K [13]: 0.23 ×10⁻⁴ /s
- K [14]: 1.99 ×10⁻⁴ /s
- K [15]: 1.11 ×10⁻⁴ /s
- K [16]: 9.63 ×10⁻⁴ /s
- K [17]: 2.34 ×10⁻⁴ /s
- K [18]: 1.28 ×10⁻⁴ /s
- K [19]: 3.48 ×10⁻⁴ /s
- K [20]: 0.71 ×10⁻⁴ /s
- K [21]: 5.3 ×10⁻⁴ /s
- K [22]: 1.87 ×10⁻⁴ /s
- K [23]: 6.52 ×10⁻⁴ /s
- K [24]: 5.9 ×10⁻⁴ /s
- K [25]: 0.06 ×10⁻⁴ /s
- K [26]: 10.7 ×10⁻⁴ /s
- K [27]: 6.68 ×10⁻⁴ /s
- K [28]: 2.75 ×10⁻⁴ /s
SMILES: CC1NS(=O)(=O)c2cc(Cl)cc3c2N1C[C@@H]3C (mixture of isomers)
- Activity [3]: 112%

- Stability [29]: Stable
SMILES: CC1CN2c3c1cc(Cl)cc3S(=O)(=O)NC2C (stereo not given)

SMILES: CC1NS(=O)(=O)c2cc(Cl)cc3c2N1C[C@H]3C (mixture of isomers)
- Activity [3]: 250%
